The format of data set [1] is in vivo, Japanese subjects (human). Particulars: single oral 150 mg; for Tmax: both, human, plasma, po, 150 mg, median tmax. The method in brief: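 Renal groups by eGFR from the Japanese creatinine equation. Overnight-fasted subjects received one 150 mg tablet with 150 mL water on Day 1 morning, with no water from 1 h before to 1 h after. Blood was drawn predose, then 0.25–12 h and at 24, 36, 48, 60 and 72 h. Plasma (25 µL) was assayed by validated LC–MS/MS (LLOQ 0.25 ng/mL; linear 0.25–500 ng/mL). AUCinf was regressed on eGFR as a fixed effect.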

The next data set in a line: Safety assessment. Type of data set: in vivo, Japanese subjects (human). Particulars: single oral 150 mg. The method in brief:
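After an overnight fast, a single oral 150 mg tablet was given. Monitoring covered TEAEs, supine BP and pulse, axillary temperature, haematology, biochemistry, urinalysis and 12-lead ECG up to 7 days post-dose, with follow-up 7 (± 2) days after discharge. TEAEs were coded in MedDRA v17.1. The investigator assigned causality and graded severity by CTCAE v4.0.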

For data set [2] the following is noted: cited from earlier work; for mean urinary excretion: healthy volunteers.
For data set [3] the following is noted: cited from earlier work.

The structures appear in SMILES notation. Like-named read-outs stand apart in the source and are kept apart here.

The values below come from publication PMC6989572 (Clinical Drug Investigation, 2019).

`NC(=O)c1cnc2[nH]ccc2c1N[C@@H]1[C@@H]2CC3C[C@H]1C[C@@](O)(C3)C2` [Peficitinib]: the Tmax in data set [1] (across the renal function groups, fasting conditions) was 1.5 to 1.75 h; in data set [1] (renal impairment groups, fasting), 1.5 h. Also, the “linear regression of AUCinf, CL/F and eGFR across the renal function groups” value in data set [1] is “no statistically significant slopes”. Also, the “death, serious TEAE or TEAE leading to withdrawal of treatment” value in “Safety assessment” (all 31 subjects) was “No death, serious TEAE or TEAE leading to withdrawal of treatment was reported”. In addition, in “Safety assessment” (all subjects, day of admission and post-dose time points), the ECG results was “normal”. Besides, the “intensity of TEAEs” value in “Safety assessment” (both TEAEs (headache, ALT increased)) was “mild”. Besides, the “vital sign measurements, mean changes from baseline” value in “Safety assessment” is on record as “No clinically significant mean changes from baseline”. In addition, the mean urinary excretion in data set [2] (after 2 weeks of multiple dosing) was 15–17%; in data set [2] (single oral dose) it was 9–15 % of dose. In data set [2] (healthy subjects, fed conditions), the median tmax was 4 h.

As to `CCS(=O)(=O)N1CC(CC#N)(n2cc(-c3ncnc4[nH]ccc34)cn2)C1` [baricitinib], the “AUC increase compared with subjects with normal renal function” value in data set [3] (mild renal impairment) is recorded as 1.41 fold; in data set [3] (moderate renal impairment), 2.22 fold; in data set [3] (severe renal impairment), 4.05 fold. The “Cmax increase compared with subjects with normal renal function” value in data set [3] (mild renal impairment) is recorded as 1.16 fold; in data set [3] (moderate renal impairment), 1.46 fold; in data set [3] (severe renal impairment), 1.40 fold.
